Reference: ChEMBL document CHEMBL4364270, “Structure-activity relationship studies on Bax activator SMBA1 for the treatment of ER-positive and triple-negative breast cancer” (Eur J Med Chem, 2019)

Experiments:
MCF7 [1] = test: Antiproliferative activity against ER-positive human MCF7 cells assessed as reduction in cell growth incubated for 48 hrs by MTT assay; assay type: functional, cell-based; conditions: MCF7, 48 h
Method in brief: (§1)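 MTT viability: MCF-7 and MDA-MB-231 seeded 1×10^4 cells/well, exposed to DMSO or 0.01-100 μM for 48 h; MTT (5 mg/mL in PBS) added 4 h, formazan dissolved in DMSO, OD 550 nm; quadruplicate wells; IC50 fitted for compounds giving >50% inhibition at 10 µM; at least three independent experiments.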

MCF7 [2] = test: Antiproliferative activity against ER-positive human MCF7 cells assessed as reduction in cell viability at 10 uM incubated for 48 hrs by MTT assay relative to control; assay type: functional; conditions: MCF7, 48 h; method in brief: as §1
MDA-MB-231 [3] = test: Antiproliferative activity against triple negative human MDA-MB-231 cells assessed as reduction in cell growth at 10 uM incubated for 48 hrs by MTT assay relative to control; assay type: functional; conditions: MDA-MB-231, 48 h; method in brief: as §1
MDA-MB-231 [4] = test: Antiproliferative activity against triple negative human MDA-MB-231 cells assessed as reduction in cell growth incubated for 48 hrs by MTT assay; assay type: functional, cell-based; conditions: MDA-MB-231, 48 h; method in brief: as §1
MDA-MB-468 = test: Antiproliferative activity against triple negative human MDA-MB-468 cells assessed as reduction in cell growth incubated for 72 hrs by MTT assay; assay type: functional, cell-based; conditions: MDA-MB-468, 72 h
Method in brief: (§2)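 MTT viability after 72 h exposure at indicated concentrations; cells seeded at 1×10^3 cells/well (T47D, MDA-MB-468, MCF-10A, MCF-7/ADR) in 96-well plates; quadruplicate wells, independently repeated three times; IC50 as mean ± SE of at least three experiments.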

MDA-MB-231 [5] = test: Antitumor activity against triple-negative human MDA-MB-231 cells xenografted in mouse assessed as reduction in tumor growth at 20 mg/kg, ip administered once daily for 7 days; assay type: functional; conditions: MDA-MB-231, ip, 168 h, read-out: GI
Method in brief: (§3)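 Female nude mice (6 weeks) given 2.5×10^6 MDA-MB-231 cells in PBS into third mammary fat pad, randomized into four groups; at 200 mm³ tumor volume dosed i.p. daily for 7 days in 50% DMSO/50% PEG vehicle; tumor volume (0.5×L×W²) and body weight measured daily; one-way ANOVA.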

[6] = Toxicity in mouse xenografted with triple negative human MDA-MB-231 cells assessed as body weight at 20 mg/kg, ip administered once daily for 7 days; assay type: organism-based; conditions: in vivo, 168 h; method in brief: as §3
MCF-10A = test: Antiproliferative activity against human MCF10A cells assessed as reduction in cell growth incubated for 72 hrs by MTT assay; assay type: functional, cell-based; method in brief: as §2
MDA-MB-231 [7] = test: Potency index, ratio of SMBA1 IC50 to compound IC50 for antiproliferative activity against triple negative human MDA-MB-231 cells assessed as reduction in cell growth incubated for 48 hrs by MTT assay; assay type: functional
MCF7 [8] = test: Potency index, ratio of SMBA1 IC50 to compound IC50 for antiproliferative activity against ER-positive human MCF7 cells assessed as reduction in cell growth incubated for 48 hrs by MTT assay; assay type: functional
T47D = test: Antiproliferative activity against ER-positive human T47D cells assessed as reduction in cell growth incubated for 72 hrs by MTT assay; assay type: functional, cell-based; method in brief: as §2
MDA-MB-231 [9] = test: Antitumor activity against triple-negative human MDA-MB-231 cells xenografted in mouse assessed as reduction in tumor growth at 40 mg/kg, ip administered once daily for 7 days; assay type: functional; conditions: MDA-MB-231, ip, 168 h, read-out: GI; method in brief: as §3
[10] = Toxicity in mouse xenografted with triple negative human MDA-MB-231 cells assessed as body weight at 40 mg/kg, ip administered once daily for 7 days; assay type: organism-based; conditions: in vivo, 168 h; method in brief: as §3

IC50 (MCF7 [1]) [µM]	IC50 (MDA-MB-231 [4]) [µM]	Structure (SMILES)	inhibition at 10 µM (MCF7 [2]) [%]	inhibition at 10 µM (MDA-MB-231 [3]) [%]	other results
4.66	5.08	CC[C@H](N)COc1ccccc1C=C1c2ccccc2-c2ccc([N+](=O)[O-])cc21	> 50	> 50	
4.5	5.04	CC(C)[C@H](N)COc1ccccc1C=C1c2ccccc2-c2ccc([N+](=O)[O-])cc21	> 50	> 50	
9.58	> 10	CN1CCN(CCOc2ccccc2C=C2c3ccccc3-c3ccc([N+](=O)[O-])cc32)CC1	> 50		
4.26	5.48	CNCCOc1ccccc1C=C1c2ccccc2-c2ccc([N+](=O)[O-])cc21	> 50	> 50	
> 10	> 10	NC[C@H](CCl)Oc1ccccc1C=C1c2ccccc2-c2ccc([N+](=O)[O-])cc21			
	> 10	O=[N+]([O-])c1ccc2c(c1)C(=Cc1ccccc1OCCN1CCOCC1)c1ccccc1-2			
> 10	> 10	O=[N+]([O-])c1ccc2c(c1)C(=Cc1ccccc1OCCF)c1ccccc1-2			
> 10	> 10	Nc1ccc2c(c1)C(=Cc1ccccc1O)c1ccccc1-2			
> 10	> 10	Nc1ccccc1C=C1c2ccccc2-c2ccc([N+](=O)[O-])cc21			
3.81	3.22	NCCOc1ccccc1C=C1c2ccccc2-c2ccc([N+](=O)[O-])cc21	> 50	> 50	IC50 (MDA-MB-468): 8.73 µM; inhibition in vivo at 20 mg/kg (MDA-MB-231 [5]): 57%; Activity [6]: Non-Toxic; IC50 (MCF-10A): 4.37 µM; Ratio IC50 (MDA-MB-231 [7]): 1.7 - 2.2; Ratio IC50 (MCF7 [8]): 1.7 - 2.2; IC50 (T47D): 9.47 µM
	> 10	CS(=O)(=O)N1CCN(CCOc2ccccc2C=C2c3ccccc3-c3ccc([N+](=O)[O-])cc32)CC1			
> 10	> 10	CN1CCN(c2ncccc2C=C2c3ccccc3-c3ccc([N+](=O)[O-])cc32)CC1			
5	4.27	O=[N+]([O-])c1ccc2c(c1)C(=Cc1cccnc1N1CCNCC1)c1ccccc1-2	> 50	> 50	
> 10	> 10	COc1ccccc1C=C1c2ccccc2-c2ccc([N+](=O)[O-])cc21			
	> 10	O=[N+]([O-])c1ccc2c(c1)C(=Cc1ccccc1OCCN1CCN(S(=O)(=O)C3CC3)CC1)c1ccccc1-2			
> 10	8.64	O=[N+]([O-])c1ccc2c(c1)C(=Cc1ccccc1OCCN1CCCCC1)c1ccccc1-2		> 50	
> 10	> 10	CN(C)CCOc1ccccc1C=C1c2ccccc2-c2ccc([N+](=O)[O-])cc21			
4.97	3.5	O=[N+]([O-])c1ccc2c(c1)C(=Cc1ccccc1OCCN1CCNCC1)c1ccccc1-2	> 50	> 50	

IC50 (MCF7 [1]) [µM]	IC50 (MDA-MB-231 [4]) [µM]	Structure (SMILES)	inhibition at 10 µM (MCF7 [2]) [%]	inhibition at 10 µM (MDA-MB-231 [3]) [%]	other results
> 10	> 10	Nc1ncccc1C=C1c2ccccc2-c2ccc([N+](=O)[O-])cc21			
	> 10	O=[N+]([O-])c1ccc2c(c1)C(=Cc1ccccc1OCCO)c1ccccc1-2			
8.3	5.6	O=[N+]([O-])c1ccc2c(c1)C(=Cc1ccccc1O)c1ccccc1-2	> 50	> 50	IC50 (MDA-MB-468): 16.1 µM; inhibition in vivo at 40 mg/kg (MDA-MB-231 [9]): 51%; IC50 (MCF-10A): 7.58 µM; Activity [10]: Non-Toxic; IC50 (T47D): 10.4 µM
> 10	> 10	COc1ncccc1C=C1c2ccccc2-c2ccc([N+](=O)[O-])cc21			
8.47	6.4	NCCOc1ccc(C=C2c3ccccc3-c3ccc([N+](=O)[O-])cc32)cc1	> 50	> 50	
3.77	4.87	NCCOc1cccc(C=C2c3ccccc3-c3ccc([N+](=O)[O-])cc32)c1	> 50	> 50	
5.13	5.34	NCCCOc1ccccc1C=C1c2ccccc2-c2ccc([N+](=O)[O-])cc21	> 50	> 50	
6.31	6.03	NCCOc1ccccc1C=C1c2ccccc2-c2ccc(N)cc21	> 50	> 50	
6.13	9.35	NCCOCCOc1ccccc1C=C1c2ccccc2-c2ccc([N+](=O)[O-])cc21	> 50	> 50	
> 10	> 10	CN(C)CCNc1ccccc1C=C1c2ccccc2-c2ccc([N+](=O)[O-])cc21			
> 10	> 10	O=[N+]([O-])c1ccc2c(c1)C(=Cc1ccccc1Br)c1ccccc1-2			
	> 10	O=[N+]([O-])c1ccc2c(c1)C(=Cc1cccnc1O)c1ccccc1-2			
> 10	> 10	CC(=O)N1CCN(CCOc2ccccc2C=C2c3ccccc3-c3ccc([N+](=O)[O-])cc32)CC1			
5.77	3.66	NCCCCOc1ccccc1C=C1c2ccccc2-c2ccc([N+](=O)[O-])cc21	> 50	> 50	
5.45	3.53	O=[N+]([O-])c1ccc2c(c1)C(=Cc1ccccc1OC1CCNCC1)c1ccccc1-2	> 50	> 50	
> 10	> 10	CC(C)(C)OC(=O)NCCOc1ccccc1C=C1c2ccccc2-c2ccc([N+](=O)[O-])cc21			
> 10	> 10	CC(=O)NCCOc1ccccc1C=C1c2ccccc2-c2ccc([N+](=O)[O-])cc21			
